Fam108B counter = counter-screen for RBBP9 inhibitors: inhibitors of mouse Fam108B; recombinant Fam108B, FP-Rh probe fluorescence polarization; inhibition, % at 9.51 µM; hit rate 0.33% among 300,000;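 active = inhibition above the screen mean inhibition plus 3 SD, computed separately per campaign, cut at about 18% in these data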;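 also: inhibitors lower polarization as less probe binds the enzyme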
PME-1 inh = blocks human protein phosphatase methylesterase 1. Q9Y570. recombinant PME-1, FP-Rh probe fluorescence polarization. inhibition, % at 5.9 µM. hit rate 0.53% among 320,000. AID 2130;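 active = inhibition above the campaign mean of all compounds plus 3 SD, cut at about 26% in these data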;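 also: competitive labeling of PME-1 active site by serine hydrolase directed probe; 0% = PME-1 with DMSO and 100% = wells lacking PME-1 enzyme; inhibitors block probe labeling so polarization falls and inhibition rises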
PAD4 FP inh = blocks human protein arginine deiminase 4; Q9UM07; recombinant PAD4, RCA probe fluorescence polarization; inhibition, % at 6.36 µM; hit rate 0.41% among 330,000; AID 485272;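 active = percent inhibition above a cutoff equal to the mean of all tested compounds plus 3 SD, cut at about 15% in these data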;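 also: 0% = PAD4 with RCA probe and DMSO and 100% = probe without PAD4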
RBBP9 inh = human RBBP9 hydrolase inhibition; O75884; recombinant RBBP9, FP-Rh probe fluorescence polarization; inhibition, % at 7.94 µM; hit rate 0.2% among 220,000;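 active = inhibition above the campaign mean of all tested compounds plus 3 SD, cut at about 14% in these data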;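 also: plate controls were DMSO wells with RBBP9 for no effect and wells lacking RBBP9 protein for full effect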
Target sequence (O75884 whole entry, looked up): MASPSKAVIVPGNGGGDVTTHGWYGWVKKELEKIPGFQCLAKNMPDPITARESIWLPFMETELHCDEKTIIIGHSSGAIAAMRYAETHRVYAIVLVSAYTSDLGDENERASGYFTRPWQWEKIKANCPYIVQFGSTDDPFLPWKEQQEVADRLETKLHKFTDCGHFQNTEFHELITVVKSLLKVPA
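Test system: recombinant human RBBP9. Quantity: 2.5 µM RBBP9 dispensing solution, before mixing. Detection: FP readout at 525/598 nm. Reagent: Serine-hydrolase probe FP-Rh, 375 nM pre-mixing. Measure: % inhibition. Control set: DMSO-treated enzyme wells and wells lacking RBBP9. Buffer or medium: Tris-NaCl-Pluronic buffer, pH 8.0. Times: preincubation 30 min plus labeling 45 min at 25 °C.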
LYPLA2 inh = blocks human lysophospholipase 2, a PME1 counter-screen | O95372 | recombinant LYPLA2, FP-Rh probe fluorescence polarization | inhibition, % at 5.9 µM | hit rate 0.38% among 320,000;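 active = inhibition above the screen-wide mean plus 3 SD, limit set per campaign, cut at about 26% in these data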;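 also: 0% = LYPLA2 with DMSO and 100% = wells lacking LYPLA2 enzyme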
Target sequence (O95372 whole entry, looked up): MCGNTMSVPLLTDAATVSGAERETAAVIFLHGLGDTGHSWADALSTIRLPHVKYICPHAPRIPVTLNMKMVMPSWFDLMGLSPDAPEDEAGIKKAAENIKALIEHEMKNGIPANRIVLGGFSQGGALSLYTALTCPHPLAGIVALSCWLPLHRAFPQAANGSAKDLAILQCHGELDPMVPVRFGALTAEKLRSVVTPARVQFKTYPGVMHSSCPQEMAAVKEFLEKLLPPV
LYPLA1 counter = counter-screen for PME1 inhibitors: inhibitors of human LYPLA1; O75608; hit rate 0.16% among 320,000; inhibition, % at 5.9 µM; recombinant LYPLA1, FP-Rh probe fluorescence polarization;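 active = inhibition above the mean of all tested compounds plus 3 SD, set per campaign, cut at about 14% in these data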;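 also: inhibitors block serine hydrolase probe labeling of LYPLA1 so polarization falls; 0% = enzyme with DMSO and 100% = wells lacking LYPLA1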
Target sequence (O75608 whole entry, looked up): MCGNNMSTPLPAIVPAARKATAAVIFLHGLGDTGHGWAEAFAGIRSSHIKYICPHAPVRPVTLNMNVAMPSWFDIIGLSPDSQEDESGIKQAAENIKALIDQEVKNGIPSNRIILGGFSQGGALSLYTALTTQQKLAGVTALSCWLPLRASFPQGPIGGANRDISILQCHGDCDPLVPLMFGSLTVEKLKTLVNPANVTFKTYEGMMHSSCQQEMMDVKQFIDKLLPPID
LYPLA2 conf = counter-screen for PME1 inhibitors: confirmation of human LYPLA2 inhibitors; shares compounds with LYPLA2 inh; recombinant LYPLA2, FP-Rh probe fluorescence polarization; inhibition, % at 5.9 µM; hit rate 72% among 1,100; AID 2232;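 active = mean inhibition across replicates above the hit cutoff set in the primary screen, cut at about 26% in these data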;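 also: blocked labeling of the enzyme by serine hydrolase FP-Rh probe lowers polarization; 0% = enzyme with DMSO and 100% = wells lacking LYPLA2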
LYPLA2 ABPP = LYPLA2 (human) inhibition, late stage results; shares compounds with LYPLA2 inh; rhLYPLA2 in mouse brain proteome, gel ABPP FP-Rh; hit rate 30% among 150; inhibition, % at 20 µM;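 active = inhibition of LYPLA2 enzyme probe labeling above about 50%, limit read from the data; inactive = inhibition below that limit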;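 also: loss of FP-Rh probe labeling of the LYPLA2 gel band measured as band density; 0% = DMSO only control band and 100% = blank gel background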
Starred values were filed as active, the others as inactive; · = not tested or not shown. The list is not random: actives were taken first. Their share in the collection is about 1.3%.

SMILES	Fam108B counter	PME-1 inh	PAD4 FP inh	RBBP9 inh	LYPLA2 inh	LYPLA1 counter	LYPLA2 conf	others
CC1CCCC(C)N1C(=O)COC(=O)CCC1CCCC1 (stereo not drawn)	0	7	1	·	36*	0	1
COCCn1c(=NC(=O)CCS(=O)(=O)c2ccccc2)sc2cc(F)ccc21	3	6	-2	·	5	3	·
COc1ccc(N2CCN(C(=O)CCN3C(=O)c4ccccc4S3(=O)=O)CC2)cc1	-3	3	-2	-1	34*	-1	34*
COC(=O)c1ccc(NC(=S)NCCCn2ccnc2)cc1	7	0	1	-5	-1	-1	·
Cc1ccccc1NC(=O)CN1C(=O)S/C(=C\c2cccn2-c2cccc(C(=O)O)c2)C1=O	-3	-5	7	-3	50*	-9	74*	LYPLA2 ABPP=64*
O=C(Nc1ccc(Cl)cc1)Nn1cnc2ccccc2c1=O	0	-6	-2	·	30*	-5	34*
Cc1ncc([N+](=O)[O-])n1CC(=O)Nc1ccc(F)cc1	1	-2	3	·	33*	-3	38*
CC(CCC(C)C)=NNC(=S)Nc1cc(S(=O)(=O)N2CCOCC2)ccc1N1CCOCC1	·	·	·	·	·	·	·	LYPLA2 ABPP=60*
CCOc1ccc(N(CC(=O)Nc2cccc(Br)c2)S(C)(=O)=O)cc1	-4	-7	5	·	-3	-3	·
CC(C)(C)OC(=O)C[C@H]1C/C=C\C[C@H](CC(=O)NCCO)C(=O)N2CCC[C@@H]2COC1=O	·	·	-4	·	·	·	·
CCOC(=O)c1cc(-c2ccc(OC)cc2)nn1-c1ccc(C(=O)O)cc1	0	-2	-1	-2	-3	-2	·
O=C(CN1C(=O)COc2ccc(S(=O)(=O)N3CCOCC3)cc21)Nc1cccc(Cl)c1	2	-2	0	·	33*	-7	46*
CC1(C)Cc2c(sc3nnn(CC(=O)Nc4ccccc4)c(=O)c23)CO1	-1	0	4	-1	28*	-1	36*
COc1ccc(C(=O)O/N=C2\CCCc3nonc32)cc1	2	8	4	-5	42*	1	61*
CC1(OC(=O)c2cccs2)C(=O)C=C2C=C(C3CC3)OC=C2C1=O (stereo not drawn)	6	3	-3	·	8	4	·
N#CCCN1CCN(C2=NC(=O)/C(=C\c3cccs3)S2)CC1	6	-3	-4	0	29*	2	·
O=S(=O)(c1ccc(Oc2ccc(Cl)cc2)c(S(=O)(=O)N2CCCCC2)c1)N1CCCCC1	1	-4	1	1	-1	0	·
c1ccc(-c2ccc(C(c3ccccc3)n3ccnc3)cc2)cc1 (stereo not drawn)	2	-5	-4	2	27*	-4	23
COc1ccc(N2CCN(C(=O)CCS(=O)(=O)c3ccc(OC)cc3)CC2)cc1	4	-4	-2	-5	8	0	·
COc1cccc(NC(=O)CN2C(=O)COc3ccc(S(=O)(=O)N4CCOCC4)cc32)c1	1	-6	-5	·	38*	-1	35*
COC(=O)C1CCN(C(=O)COc2ccc(N(C)S(=O)(=O)c3ccc(C)cc3)cc2)CC1	·	5	4	·	7	1	·
Cc1ccc(C)c(CN2CCN(c3ncccn3)CC2)c1	-1	1	-2	·	1	-2	·
COc1cc(C(=O)NC(=S)Nc2ccc(Cc3ccncc3)cc2)cc(OC)c1OC	-11	-9	-6	·	26*	0	17
O=C(O)c1ccc(N=Cc2nc(-c3ccco3)oc2O)cc1	7	5	-3	0	31*	1	37*
O=C1c2ccccc2C(Nc2ccc(Cl)cn2)N1c1cccnc1 (stereo not drawn)	-4	1	-1	-8	7	1	·
SMILES	Fam108B counter	PME-1 inh	PAD4 FP inh	RBBP9 inh	LYPLA2 inh	LYPLA1 counter	LYPLA2 conf	others
Cc1cc(C(F)(F)F)nc(SCCN2CCCCC2)c1C#N	-2	-2	1	·	4	1	·
CCN(CC(=O)Nc1c(F)cccc1F)C(=O)CNC(=O)c1ccc(C)s1	1	-5	5	·	6	1	·
COc1ccc(N2CCN(C(=O)C3CCN(S(=O)(=O)c4cccs4)CC3)CC2)cc1	0	22	1	-4	43*	0	52*	LYPLA2 ABPP=37
COc1ccc(S(=O)(=O)NC2CC(=O)N(c3ccccc3)C2)cc1C (stereo not drawn)	2	-2	0	·	-3	0	·
CCOC(=O)c1c(NC(=O)COC(=O)c2ccc([N+](=O)[O-])cc2)sc(C(=O)N(C)C)c1C	0	-5	2	·	5	7	·
O=C(CN1C(=O)S/C(=C/C=C/c2ccccc2)C1=O)Nc1ccc(C(=O)O)cc1	-8	-11	1	-5	-12	-6	·
Cc1cccc(OCCNc2cc(N3CCN(CCO)CC3)ccc2[N+](=O)[O-])c1	0	3	3	-11	12	-1	·
C=CCN1c2ccccc2[C@]23C[C@@H](C(=O)OC)N(C(=O)c4cc(C)oc4C)C2=NC(C(=O)OC)=C(C(=O)OC)[C@H]13	0	15	1	·	8	1	·
CN(C)CCCN1C(=O)c2cccc3cccc(c23)C1=O	-6	0	-1	·	0	1	·
Cc1ccc(/C=C/C(=O)N2CCN(c3cccc(C(F)(F)F)c3)CC2)cc1	-2	-2	-4	-7	47*	13	35*
CCCCCCCCCCCCN1[C@@H](CC(=O)O)c2cc(C(F)(F)F)ccc2S1(=O)=O	-3	0	8	·	61*	11	60*	LYPLA2 ABPP=16
CCOC(=O)N1CCC(NS(=O)(=O)c2cc(Br)cc3c2N(C(=O)CC)CC3)CC1	-3	-4	-2	-9	1	3	·
O=C(Nc1ccc(Nc2ccncc2)cc1)c1ccc(Nc2ccnc3ccc([N+](=O)[O-])cc23)cc1[N+](=O)[O-]	8	6	-3	0	27*	6	6
Cc1nn(-c2ccccc2C(=O)O)c(=O)c2ccccc12	-2	-7	-6	-1	-1	3	·
Cc1ccc(Nc2c([N+](=O)[O-])cc(C(=O)N3CC(=O)Nc4ccccc43)cc2[N+](=O)[O-])c(C)c1	7	14	3	0	27*	0	28*

Compound activity as filed in PubChem BioAssay.
